Results published in ChEMBL document CHEMBL1133075, “Synthesis and characterization of a novel class of protein tyrosine phosphatase inhibitors” (Bioorg Med Chem Lett, 2000).
pKi: −log10 of the molar value.

How the values were obtained:
[1] = target: T1, Tyrosine-protein phosphatase non-receptor type 1 (Homo sapiens, UniProt P18031); assay: Compound was evaluated for the inhibition constant against Protein-tyrosine phosphatase (PTP1B )
T1 sequence (P18031 whole entry): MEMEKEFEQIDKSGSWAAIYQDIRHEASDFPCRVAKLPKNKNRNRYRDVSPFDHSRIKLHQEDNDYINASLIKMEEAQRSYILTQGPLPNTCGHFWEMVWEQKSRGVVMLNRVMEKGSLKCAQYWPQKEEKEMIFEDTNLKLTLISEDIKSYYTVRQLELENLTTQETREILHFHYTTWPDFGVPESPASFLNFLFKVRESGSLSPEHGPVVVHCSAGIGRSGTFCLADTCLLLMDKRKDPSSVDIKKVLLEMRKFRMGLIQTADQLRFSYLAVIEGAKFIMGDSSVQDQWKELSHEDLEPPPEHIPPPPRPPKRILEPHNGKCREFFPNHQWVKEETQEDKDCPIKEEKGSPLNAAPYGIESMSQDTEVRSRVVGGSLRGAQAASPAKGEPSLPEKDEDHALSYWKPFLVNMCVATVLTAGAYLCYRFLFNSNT
Method in brief: (§1)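 pNPP hydrolysis in pH 7.0 buffer of 50 mM 3,3-dimethylglutarate, 1 mM EDTA, ionic strength 0.15 M with NaCl. Reaction started with enzyme and stopped after 2–3 min with 1 N NaOH. Nonenzymatic substrate hydrolysis subtracted via an enzyme-free control. Initial rates taken at eight pNPP levels (0.2–5 Km) at each of three fixed inhibitor concentrations to obtain the inhibition constant.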

[2] = target: Dual specificity protein phosphatase 3 (Homo sapiens, UniProt P51452); assay: Compound was evaluated for the inhibition constant against dual specificity phosphatase VHR; method in brief: as §1
Dual specificity protein phosphatase 3, sequence (P51452 whole entry): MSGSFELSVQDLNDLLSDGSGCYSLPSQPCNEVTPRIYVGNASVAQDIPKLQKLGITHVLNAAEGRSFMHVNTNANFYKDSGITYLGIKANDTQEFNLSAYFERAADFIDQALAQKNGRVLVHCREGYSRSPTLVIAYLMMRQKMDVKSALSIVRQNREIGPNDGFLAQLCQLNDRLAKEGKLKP

SMILES	pKi [1]	pKi [2]
O=P(O)(O)COc1cccc2ccccc12	2.89	2.32
O=C(O)Cc1ccc(OCP(=O)(O)O)cc1	2.96	2.59
O=P(O)(O)COc1ccccc1 [PHENOXYMETHYLPHOSPHONATE]	2.48	1.59

More lines, now with the values ahead:

pKi [1]	pKi [2]	SMILES
4.33	2.89	O=P(O)(O)COc1ccc(Cc2ccc(O)cc2)cc1
3.39	3.24	O=P(O)(O)COc1cccc2c1ccc1ccccc12
2.89	2.24	O=P(O)(O)COc1ccc2ccccc2c1
